Bioassay records as filed in PubChem BioAssay.
This is a sample that favours compounds with a hit; in the whole collection about 4.9% have one here.
NPY-Y2 PAM-ag: potentiators or agonists of human neuropeptide Y receptor Y2. P49146. cells expressing NPY-Y2, potentiator/agonist read-out. activation, % at 3.6 µM. 220,000 compounds, 0.45% hits; in the data active means activation above about 27%;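 further: cells stimulated with NPY near EC25 plus isoproterenol at EC100; 0% = vehicle plus submaximal agonist and 100% = vehicle plus saturating agonist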
Target sequence (P49146 whole entry, looked up): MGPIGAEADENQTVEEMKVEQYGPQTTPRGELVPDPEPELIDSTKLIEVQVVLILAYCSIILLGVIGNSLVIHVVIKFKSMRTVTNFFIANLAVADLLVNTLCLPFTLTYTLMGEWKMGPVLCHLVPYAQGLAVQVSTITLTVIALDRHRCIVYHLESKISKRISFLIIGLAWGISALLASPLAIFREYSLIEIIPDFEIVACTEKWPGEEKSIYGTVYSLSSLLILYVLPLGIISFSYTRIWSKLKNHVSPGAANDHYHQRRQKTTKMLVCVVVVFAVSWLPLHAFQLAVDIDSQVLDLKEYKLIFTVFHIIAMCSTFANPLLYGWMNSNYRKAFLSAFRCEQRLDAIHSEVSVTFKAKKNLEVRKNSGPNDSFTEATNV
NPY-Y1 PAM-ag: human NPY-Y1 potentiation or agonism, primary screen; P25929; NPY-Y1 expressing cells, potentiator/agonist activation; activation, % at 3.6 µM; 220,000 compounds, 0.37% hits; AID 1304; in the data active means activation above about 33%, passing the limit was not always enough;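 further: cells stimulated with NPY at EC10 then isoproterenol at EC100; 0% = low agonist plus stimulus and 100% = saturating agonist plus stimulus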
NPY-Y1 antag: antagonists of human neuropeptide Y receptor Y1. P25929. HEK293-CNG Y1 cells, membrane potential fluorescence; NPY at EC95, then isoproterenol. inhibition, % at 3.6 µM. 200,000 compounds, 1% hits. AID 1040;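 active means inhibition above the campaign mean inhibition of all tested compounds plus 3 SD, cut at about 20% in these data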;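 further: 0% = DMSO wells given NPY plus isoproterenol and 100% = isoproterenol alone without NPY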
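System: HEK293 cells with Y1 receptor plus CNG channel / Probe or stimulus: NPY 25 nM then isoproterenol 1 µM plus Ro 20-1724 25 µM / Compound: one concentration, 3.6 µM, in 0.4% DMSO / Schedule: compound incubation 1 h at room temperature, readout 45 min post-stimulation / Measured by: membrane potential fluorescence / Read-out: % inhibition of NPY effect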
WT yeast gro inh: growth inhibition of WT yeast, mitochondrial fusion screen; AID 1362; 190,000 compounds, 2.1% hits; inhibition, % at 10 µM; mitochondrial fusion phenotypic screen, WT strain; in the data active means inhibition above about 58%; tested in S. cerevisiae
RAM inhibit: inhibitors of the yeast RAM network. S. cerevisiae dse1pr::URA3 reporter, 5-FOA growth OD615, 2 d; analog-sensitive cbk1-as2 kinase mutant strain. inhibition, % at 50 µM. 190,000 compounds, 1.8% hits. AID 868;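 active means inhibition above a set limit, 3 SD over mean compound inhibition, cut at about 8.4% in these data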;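 further: 0% = DMSO-only wells with no growth and 100% = 10 µM 1-NA-PP1 full growth; inhibition rescues growth on 5-FOA so higher OD means more RAM inhibition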
NPY-Y2 antag: blocks the human neuropeptide Y Y2 receptor; NPY-Y2 expressing cells, antagonist mode; inhibition, % at 2.7 µM; 140,000 compounds, 0.99% hits; in the data active means inhibition above about 17%;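 further: 0% = vehicle with agonist challenge and 100% = reference antagonist with challenge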
Starred values were filed as active, the others as inactive; / = no result shown.

SMILES	NPY-Y2 PAM-ag	NPY-Y1 PAM-ag	NPY-Y1 antag	WT yeast gro inh	RAM inhibit	NPY-Y2 antag
C=CCN1C(=O)C(Cc2ccc(Br)cc2)S/C1=N\N=C\c1ccco1 (configuration not stated)	-10	-14	5	9	10.0*	4
CSCCC(NC(=O)c1ccccc1)C(=O)OCC(=O)Nc1ccc(C)c(Cl)c1 (configuration not stated)	10	4	-6	24	6	-1
NC(=O)c1cc(Cc2ccccc2)sc1NC(=O)c1ccco1	-6	-4	1	72*	1	3
Cc1cccc(OCCC(=O)N(C)CC(=O)Nc2cccc3ccccc23)c1	-3	-30	4	-3	1	2
CC1CCN(C(=O)C(NS(=O)(=O)c2cccc3nsnc23)c2ccccc2)CC1 (configuration not stated)	2	0	-4	21	2	2
Cc1ccc(Cl)cc1N1CCN(C(=O)C2(S(=O)(=O)c3ccc(Cl)cc3)CC2)CC1	-11	-16	20	-7	4	8
COCCNC(=S)NCCc1ccc(Cl)cc1Cl	10	19	1	70*	1	/
COc1cccc(C(=O)N/N=C(/c2ccccc2)c2ccccn2)c1	-7	8	4	66*	1	1
CCOc1ccc(-c2[nH]ncc2Oc2ccccc2OC)c(O)c1	-3	16	3	32	1	-1
CN1CCC(=C2c3ccccc3CCc3sccc32)CC1	-11	-24	17	12	/	/
O=C(c1cc(Br)c(Br)s1)N1CCN(C/C=C/c2ccccc2)CC1	-9	-22	13	64*	0	13
COC(=O)CSc1nc(C)cc(C(F)(F)F)c1C#N	-7	4	1	25	1	0
N/C(=N\OC(=O)c1cccc2ccccc12)c1ccncc1	7	11	/	/	/	/
O=C(Nc1nnc(Cc2ccccc2)s1)c1ccco1	-16	4	8	-6	2	1
Cc1noc(C)c1COc1ccc(C(=O)OCc2nnc(-c3ccc(Cl)cc3)o2)cc1	-21	-18	5	-11	10.0*	3
CC(=O)NCCC(=O)NCc1ccc(F)cc1	14	9	4	/	1	-2
CCOC(=O)c1ccc(NC2=CC(=O)C(=O)c3ccccc32)cc1	-3	-8	10	1	5	0
COc1cc(/C=C2/S/C(=N/S(=O)(=O)Cc3ccccc3)NC2=O)c([N+](=O)[O-])cc1OC	-26	6	/	/	/	/
COC(=O)c1ccc(N2C(=O)CC(SCC(=O)Nc3ccc(OC)cc3)C2=O)cc1 (configuration not stated)	-13	8	/	/	/	/
CCOc1cc(/C=N/n2cnnc2)ccc1OC(=O)c1cccc([N+](=O)[O-])c1	14	5	-5	4	3	-1
Cc1ccc(C(=O)ON=C2CCN(c3ccc([N+](=O)[O-])cc3)CC2)cc1	-11	-9	4	1	5	2
COc1ccc(/C=N/NC(=O)c2ccoc2C)cc1COc1c(C)cccc1C	21	-15	5	88*	1	4
COc1ccc(C(C(=O)Nc2ccc(F)cc2)N(C(=O)Cn2nnc3ccccc32)C2CC2)cc1 (configuration not stated)	-6	-27	0	68*	7	-2
COCCOC(=O)c1[nH]c2c(c1C)C(=O)C(C(=O)OC)C(C)C2 (configuration not stated)	-6	-2	-2	2	1	-1
COc1ccc(C(=O)NCc2ccncc2)cc1OC	0	-3	-2	-3	1	/
SMILES	NPY-Y2 PAM-ag	NPY-Y1 PAM-ag	NPY-Y1 antag	WT yeast gro inh	RAM inhibit	NPY-Y2 antag
COc1cc(/C=C/C(=O)CC(=O)/C=C/c2ccc(O)c(OC)c2)ccc1O	20	30	-1	0	8.7*	-2
COc1cccc(OCCNc2cc(N3CCCCC3)ccc2[N+](=O)[O-])c1	-3	-36	6	-24	10*	5
Brc1ccc(CSc2ccc3nnc(-c4cccnc4)n3n2)cc1	-18	-2	-1	15	10*	/
CCN(CC)c1nc(-c2ccccc2)ncc1S(=O)(=O)c1ccc(C)cc1	-21	5	4	62*	8	/
Clc1ccc(Cn2ncc3c(N4CCCC4)ncnc32)cc1	-14	-38	1	9	0	4
O=C(Nc1ccc(-c2nc3ccccc3[nH]2)cc1)C1CCCO1 (configuration not stated)	-12	-34	-4	69*	2	4
O=C1CC(SC(=Nc2ccccc2)Nc2ccccc2)C(=O)N1c1ccc(Cl)c(Cl)c1 (configuration not stated)	5	0	0	62*	2	-4
CCOCCCNC(=O)C(c1ccc(C)cc1)N(Cc1cccs1)C(=O)c1ccccc1O (configuration not stated)	-7	-13	2	0	5	/
